# Compound activity (PubChem BioAssay)
# A selection: hits, their analogues and other compounds. The true share with any hit is near 1.7%.
# Pemphigus Ab inh = blocks pemphigus antibody binding to human desmoglein-3; DSG3-coupled beads, scFv-anti-DSG3-GFP binding, flow cytometry; hits give low values; binding (percent of control), % at 10 µM; 310,000 compounds, 0.48% hits;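 active = binding more than 3 SD below its plate's average and above zero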;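 note: hits lower antibody fragment binding to DSG3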
# Efflux pump inh = blocks antifungal efflux pumps in multiplex yeast assay; S. cerevisiae Candida pump triplex, Nile Red efflux; inhibition, % at 10 µM; 330,000 compounds, 0.44% hits;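 active = plate passing quality check with inhibition over a set limit, or well fluorescence over plate mean plus 4 SD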;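 note: Nile Red retained in pooled yeast measured as flow cytometry median fluorescence; 0% = buffer negative control and 100% = Enniatin B positive control; higher means more Nile Red kept so more efflux inhibition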
# Neddyl block = blocks human cullin neddylation; TR-FRET cullin neddylation, biochemical; inhibition, % at 25 µM; 360,000 compounds, 0.58% hits; AID 651699; in the data active = inhibition above about 36%
# Arrestin-AP2 inh = blocks beta-arrestin peptide binding to AP2 adaptin; FITC-arrestin peptide / GST-AP2 beads, flow cytometry; AP2 beta2 appendage carries R879A mutation; inhibition, % at 10 µM; 340,000 compounds, 0.31% hits;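 active = inhibition above a set limit, near 3 SD of compounds lacking own fluorescence, cut at about 54% in these data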;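 note: plate controls were DMSO wells for no effect and 5 µM unlabelled arrestin peptide for full effect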
#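 System: GST-AP2 R879A glutathione beads. Medium: PBS with 0.05% Tween 20 and 0.1% BSA. Also added: FITC-arrestin peptide, 50 nM. Incubation: 12 min plus 1 h, RT. Measured by: high-throughput flow cytometry of beads, ex 488, em 535 nm. Evaluation: percent drop in bead-associated FITC signal.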
# Yeast cmpd fluor = compound fluorescence in yeast efflux pump counter-screen | shares compounds with Efflux pump inh | S. cerevisiae AD/pABC3, flow cytometry | 1,700 compounds, 4% hits | AID 588517 | fluorescence ratio to DMSO, % at 10 µM;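 active = fluorescence ratio to DMSO above its plate's cutoff, the plate mean ratio plus 5 SD, cut at about 210% in these data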;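 note: unstained yeast with no Nile Red so the signal is compound autofluorescence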
# CaMdr1 efflux inh = blocks the Candida albicans Mdr1 efflux pump in yeast. S. cerevisiae AD/CaMDR1, Nile Red efflux, flow cytometry. shares compounds with Efflux pump inh. 1,700 compounds, 1% hits. inhibition, % at 10 µM; in the data active = inhibition above about 26%;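 note: 0% = DMSO vehicle and 100% = reference inhibitor; higher means more Nile Red retained so more efflux inhibition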
# CaCdr2 efflux inh = Candida Cdr2 efflux pump inhibition | S. cerevisiae AD/CaCDR2, Nile Red retention, flow cytometry | 1,700 compounds, 4% hits | shares compounds with Efflux pump inh | Nile Red retention ratio vs DMSO, % at 10 µM; in the data active = Nile Red retention ratio vs DMSO above about 190%;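 note: higher ratio means more blocking of Cdr2 efflux of the dye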
# Cdr1 pump inh = blocks the Candida albicans Cdr1 efflux pump in yeast | shares compounds with Efflux pump inh | S. cerevisiae AD/CaCDR1, Nile Red efflux, flow cytometry | inhibition, % at 10 µM | 1,700 compounds, 1% hits | AID 588522;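 active = inhibition above the screen-wide mean plus twice its standard deviation, cut at about 32% in these data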
# An asterisk follows results filed as active; x = no result given; + = active, no number.
SMILES,Pemphigus Ab inh,Efflux pump inh,Neddyl block,Arrestin-AP2 inh,Yeast cmpd fluor,CaMdr1 efflux inh,CaCdr2 efflux inh,Cdr1 pump inh
Cc1ccc(S(=O)(=O)N2C[C@H]3[C@H]4C(=O)N(c5ccccc5)C(=O)[C@H]4C[C@H](OC(=O)NCC4CCCCC4)[C@@]3(O)C2)cc1,109,x,0,x,x,x,x,x
COc1ccc(C(=O)N2CCN(c3ccc(N4CCOCC4)nn3)CC2)cc1OC,102,0,x,-11,x,x,x,x
COc1ccc(OCC(Cn2cnc3ccccc32)OC(C)=O)cc1 (centres undefined),101,0,2,-9,x,x,x,x
CCCCCCCCCCOC(=O)Cn1c(COc2cccc(C)c2)[n+](C)c2ccccc21,117,1.0*,6,-16,110,0,120,0
CCC(C)(C)NC(=O)C(c1ccc(OC)cc1)N(C(=O)CCC(=O)Nc1cc(C)on1)C(C)(C)C (centres undefined),108,0,1,20,x,x,x,x
S=c1[nH]nc(-c2ccco2)n1/N=C/C=C/c1ccco1,102,0,0,0,x,x,x,x
CCN(CC(=O)Nc1ccc2c(c1)OCCO2)c1nc(-c2cccnc2)nc2ccccc12,x,0,-69,-1,x,x,x,x
CCn1ncc(/C=N\NC(=O)COc2cc(C)cc(C)c2)c1C,87,13*,-4,-12,102,0,104,0
Cc1sc(NC(=S)NC(=O)c2cccs2)nc1-c1ccc(C(C)C)cc1,101,0.9*,10,0,103,0,94,0
CC(C)Nc1ncnc2c1cnn2-c1ccccc1,101,0,10,15,x,x,x,x
COc1ccc(S(=O)(=O)N2CCOCC2)cc1NC(=O)c1ccc(SC)cc1OC,100,x,-77,x,x,x,x,x
O=C1C(Cc2ccccc2)Nc2ncnc(N3CCN(c4ccccc4)CC3)c2N1Cc1ccc(Br)cc1 (centres undefined),97,82*,-5,7,110,56*,112,76*
CCOC(=O)c1c(C)[nH]c(C)c1S(=O)(=O)NCc1ccccc1OCC,98,0,5,-7,x,x,x,x
CSc1nc2nccc(-c3ccc(-c4ccccc4)cc3)n2n1,96,0,x,-3,x,x,x,x
CCOC(=O)c1c(C)[nH]c(C)c1S(=O)(=O)NCc1ccccc1C,107,0.4*,-3,32,105,0,106,0
CCOCCCNC(=O)C(NC(=O)CNC(C)=O)c1ccc(Cl)cc1 (centres undefined),100,0,4,-8,x,x,x,x
O=c1nc2c(-c3ccccc3F)n[nH]n2c2ccccc12,98,0,x,1,x,x,x,x
CC1CCN(Cc2c(C(=O)N/N=C/c3ccc(OC(C)C)cc3)nnn2-c2nonc2N)CC1,88,0.4*,-7,31,111,0,108,0
CCCc1ccc(OCc2ccc(C(=O)NN)o2)c(OC)c1,109,0,-1,33,x,x,x,x
CCOc1ccc(NS(=O)(=O)c2cc(C(=O)NCC3CCCO3)ccc2Cl)cc1 (centres undefined),100,0,7,27,x,x,x,x
COc1ccc(Cl)cc1NC(=O)C(C)N1CCN(c2ccccn2)CC1 (centres undefined),102,0,7,32,x,x,x,x
Cc1cc(C(=O)Nc2ccc(Cl)cc2)on1,107,0,2,-15,x,x,x,x
CC[n+]1ccccc1/C=C/c1ccc(N(C)C)cc1,301,x,-18,2,x,x,x,x
CCN(CC)c1ccc(NC(=O)C2=CCN(S(=O)(=O)c3ccc(F)cc3)CC2)c(C)c1,105,0,2,1,x,x,x,x
O=C(Cc1ccc(Cl)cc1)c1c[nH]c(C(=O)NCCCn2ccnc2)c1,102,0.6*,-12,-4,99,0,85,0
SMILES,Pemphigus Ab inh,Efflux pump inh,Neddyl block,Arrestin-AP2 inh,Yeast cmpd fluor,CaMdr1 efflux inh,CaCdr2 efflux inh,Cdr1 pump inh
COc1ccc(NC(=O)C2OC3OC(C)(C)OC3C3OC(C)(C)OC23)cc1 (centres undefined),x,1.5*,-2,14,101,0,120,0
CCOc1cc(C2C3=C(CCCC3=O)Nc3nc(C(=O)OC)nn32)ccc1OC (centres undefined),x,1.4*,4,7,103,0,99,0
COc1ccc2[nH]cc(C(=O)CN3CCC(C)CC3)c2c1,100,8.2*,3,9,105,0,112,0
Cc1c(C(=O)O)oc2ccc(S(=O)(=O)NC3CCCCCCC3)cc12,108,1.0*,3,9,100,0,96,0
COc1ccc(OC)c2sc(N3CCCCC3)nc12,x,1.1*,26,21,103,0,95,0
CCC1(c2ccccc2)NC(=O)N(CC(=O)N(C)Cc2c(F)cccc2Cl)C1=O (centres undefined),94,0,-10,17,x,x,x,x
COc1ccccc1OCC(=O)Nc1cccc(-c2nnc(-c3ccco3)o2)c1,104,0,22,15,x,x,x,x
CC1CCc2c(sc3nc(CN4CCOCC4)nc(N4CCc5ccccc5C4)c23)C1 (centres undefined),113,20*,-7,-3,91,0,116,0
COC(=O)c1c(NC(=O)c2ccco2)sc2c1CCN(C(C)=O)C2,110,1.1*,22,28,97,0,106,0
CC(=O)N1N=C(c2cccc(NS(C)(=O)=O)c2)CC1c1cccs1 (centres undefined),95,0,7,-17,x,x,x,x
O=C(NCc1ccco1)C1CCCN1C(=O)Nc1cccc(Cl)c1 (centres undefined),101,0,5,7,x,x,x,x
COc1ccc(C2CC(c3cccs3)=NN2C(=O)c2ccco2)cc1OC (centres undefined),102,0,22,-11,x,x,x,x
CCn1c(SCC(=O)N/N=C/C(C)=C/c2ccco2)nnc1-c1ccccc1,99,0.8*,-8,2,117,0,110,0
Cc1cc(C)c2c(N)c(C(=O)Nc3ncc(C)s3)sc2n1,105,0,x,-2,x,x,x,x
Cc1ccc(NC(=O)C[n+]2cc(-c3ccccc3)n3c2CCC3)c(C)c1,107,0,6,8,89,0,87,0
O=C1NC(=O)C(c2ccccc2[N+](=O)[O-])=C1Nc1ccc(O)c(Cl)c1,96,0,-7,19,x,x,x,x
O=C(c1ccc(Cl)cc1)[C@@H]1[C@@H]2C(=O)N(c3ccc(Cl)cc3)C(=O)[C@@H]2C2c3ccccc3C=NN21 (some centres undefined),96,0.6*,-66,2,113,0,89,0
CC(C)(C)OC(=O)n1cc(CCO)c2ccccc21,100,0,0,30,x,x,x,x
CCOc1ccc(OCC)c(S(=O)(=O)N2CCC(C)CC2)c1,104,1,-3,18,x,x,x,x
